Reference: ChEMBL document CHEMBL1817648, “Synthesis and in vitro antibacterial activity of a series of novel gatifloxacin derivatives” (Eur J Med Chem, 2011)
Converted amounts (≈) assume the structure as drawn.

How the values were obtained:
[1] = Cytotoxicity against african green monkey Vero cells after 72 hrs by MTT assay; assay type: cell-based; conditions: chlorocebus sabaeus
In short: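 Vero cells were kept in Minimum Essential Medium with Earle's salts plus 10% fetal bovine serum at 37 °C under 5% CO₂. Cells were seeded at 1 × 10⁴ per well and allowed to recover 24 h. Medium was then replaced with assay medium containing compound or no drug, and cells were exposed for 72 h. CC₅₀ is the 50% cellular cytotoxic concentration.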

[2] = system: Staphylococcus epidermidis; experiment: Antibacterial activity against methicillin-resistant Staphylococcus epidermidis 09-4 after 18 to 24 hrs by NCCLS M100-S11 two fold serial dilution method; assay type: functional
In short: (§1)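 Two-fold serial dilution in agar medium. MIC read as the lowest concentration giving complete inhibition of bacterial growth after incubation at 35 °C for 18–24 h.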

Klebsiella pneumoniae [3] = experiment: Antibacterial activity against Klebsiella pneumoniae 09-22 after 18 to 24 hrs by NCCLS M100-S11 two fold serial dilution method; assay type: functional
Staphylococcus aureus [4] = experiment: Antibacterial activity against methicillin-sensitive Staphylococcus aureus 08-1 after 18 to 24 hrs by NCCLS M100-S11 two fold serial dilution method; assay type: functional
Staphylococcus aureus [5] = experiment: Antibacterial activity against Staphylococcus aureus ATCC 25923 after 18 to 24 hrs by NCCLS M100-S11 two fold serial dilution method; assay type: functional; conditions: ATCC25923
Enterococcus faecium [6] = experiment: Antibacterial activity against Enterococcus faecium 08-2 after 18 to 24 hrs by NCCLS M100-S11 two fold serial dilution method; assay type: functional
Pseudomonas aeruginosa [7] = experiment: Antibacterial activity against Pseudomonas aeruginosa 09-33 after 18 to 24 hrs by NCCLS M100-S11 two fold serial dilution method; assay type: functional
[8] = system: Staphylococcus epidermidis; experiment: Antibacterial activity against methicillin-sensitive Staphylococcus epidermidis 09-6 after 18 to 24 hrs by NCCLS M100-S11 two fold serial dilution method; assay type: functional; in short: as §1
Pseudomonas aeruginosa [9] = experiment: Antibacterial activity against Pseudomonas aeruginosa ATCC 27853 after 18 to 24 hrs by NCCLS M100-S11 two fold serial dilution method; assay type: functional
Pseudomonas aeruginosa [10] = experiment: Antibacterial activity against Pseudomonas aeruginosa 09-32 after 18 to 24 hrs by NCCLS M100-S11 two fold serial dilution method; assay type: functional
Staphylococcus aureus [11] = experiment: Antibacterial activity against methicillin-resistant Staphylococcus aureus 08-1 after 18 to 24 hrs by NCCLS M100-S11 two fold serial dilution method; assay type: functional; in short: as §1
Escherichia coli [12] = experiment: Antibacterial activity against Escherichia coli 08-22 after 18 to 24 hrs by NCCLS M100-S11 two fold serial dilution method; assay type: functional
Escherichia coli [13] = experiment: Antibacterial activity against Escherichia coli 08-21 after 18 to 24 hrs by NCCLS M100-S11 two fold serial dilution method; assay type: functional
Streptococcus pneumoniae [14] = experiment: Antibacterial activity against Streptococcus pneumoniae 08-2 after 18 to 24 hrs by NCCLS M100-S11 two fold serial dilution method; assay type: functional
Enterococcus faecalis [15] = experiment: Antibacterial activity against Enterococcus faecalis 08-12 after 18 to 24 hrs by NCCLS M100-S11 two fold serial dilution method; assay type: functional
Klebsiella pneumoniae [16] = experiment: Antibacterial activity against Klebsiella pneumoniae 09-23 after 18 to 24 hrs by NCCLS M100-S11 two fold serial dilution method; assay type: functional
Escherichia coli [17] = experiment: Antibacterial activity against Escherichia coli ATCC 25922 after 18 to 24 hrs by NCCLS M100-S11 two fold serial dilution method; assay type: functional; conditions: ATCC25922
Enterococcus faecalis [18] = experiment: Antibacterial activity against Enterococcus faecalis 08-10 after 18 to 24 hrs by NCCLS M100-S11 two fold serial dilution method; assay type: functional
Enterococcus faecium [19] = experiment: Antibacterial activity against Enterococcus faecium 08-7 after 18 to 24 hrs by NCCLS M100-S11 two fold serial dilution method; assay type: functional
[20] = system: Staphylococcus epidermidis; experiment: Antibacterial activity against methicillin-sensitive Staphylococcus epidermidis 09-3 after 18 to 24 hrs by NCCLS M100-S11 two fold serial dilution method; assay type: functional; in short: as §1
Streptococcus pneumoniae [21] = experiment: Antibacterial activity against Streptococcus pneumoniae 08-4 after 18 to 24 hrs by NCCLS M100-S11 two fold serial dilution method; assay type: functional
Pseudomonas aeruginosa [22] = experiment: Antibacterial activity against Pseudomonas aeruginosa 09-34 after 18 to 24 hrs by NCCLS M100-S11 two fold serial dilution method; assay type: functional

Structure (SMILES)	MIC [2] [µg/mL]	MIC (Klebsiella pneumoniae [3]) [µg/mL]	MIC (Staphylococcus aureus [4]) [µg/mL]	MIC (Staphylococcus aureus [5]) [µg/mL]	MIC (Enterococcus faecium [6]) [µg/mL]	MIC (Pseudomonas aeruginosa [7]) [µg/mL]	MIC [8] [µg/mL]	MIC (Pseudomonas aeruginosa [9]) [µg/mL]	MIC (Pseudomonas aeruginosa [10]) [µg/mL]	MIC (Staphylococcus aureus [11]) [µg/mL]	MIC (Escherichia coli [12]) [µg/mL]	MIC (Escherichia coli [13]) [µg/mL]	MIC (Streptococcus pneumoniae [14]) [µg/mL]	MIC (Enterococcus faecalis [15]) [µg/mL]	MIC (Klebsiella pneumoniae [16]) [µg/mL]	MIC (Escherichia coli [17]) [µg/mL]	MIC (Enterococcus faecalis [18]) [µg/mL]	MIC (Enterococcus faecium [19]) [µg/mL]	MIC [20] [µg/mL]	MIC (Streptococcus pneumoniae [21]) [µg/mL]	other results
CCO/N=C(\C)CCN1CCN(c2c(F)cc3c(=O)c(C(=O)O)cn(C4CC4)c3c2OC)CC1C (stereo not given)	0.5 (≈ 1.02 µM)	128 (≈ 262 µM)	128 (≈ 262 µM)	64 (≈ 131 µM)	> 128	> 128	0.5 (≈ 1.02 µM)	> 128	128 (≈ 262 µM)	16 (≈ 32.7 µM)	> 128	> 128	128 (≈ 262 µM)	> 128	> 128	> 128	> 128	> 128	0.5 (≈ 1.02 µM)	> 128	CC50 at 72 h [1]: 88.4 µg/mL (≈ 181 µM); MIC (Pseudomonas aeruginosa [22]): > 128 µg/mL
COc1c(N2CCN(O)C(C)C2)c(F)cc2c(=O)c(C(=O)O)cn(C3CC3)c12 (stereo not given)	0.25 (≈ 0.639 µM)	2 (≈ 5.11 µM)	0.25 (≈ 0.639 µM)	0.125 (≈ 0.319 µM)	16 (≈ 40.9 µM)	32 (≈ 81.8 µM)	0.25 (≈ 0.639 µM)	4 (≈ 10.2 µM)	2 (≈ 5.11 µM)	0.25 (≈ 0.639 µM)	16 (≈ 40.9 µM)	16 (≈ 40.9 µM)	16 (≈ 40.9 µM)	16 (≈ 40.9 µM)	16 (≈ 40.9 µM)	4 (≈ 10.2 µM)	16 (≈ 40.9 µM)	16 (≈ 40.9 µM)	0.25 (≈ 0.639 µM)	2 (≈ 5.11 µM)	CC50 at 72 h [1]: 19.7 µg/mL (≈ 50.3 µM); MIC (Pseudomonas aeruginosa [22]): 4 µg/mL (≈ 10.2 µM)
COc1c(N2CCNC(C)C2)c(F)cc2c(=O)c(C(=O)O)cn(C3CC3)c12 (stereo not given) [GATIFLOXACIN]	0.25 (≈ 0.666 µM)	0.125 (≈ 0.333 µM)	0.06 (≈ 0.16 µM)	0.125 (≈ 0.333 µM)	2 (≈ 5.33 µM)	4 (≈ 10.7 µM)	8 (≈ 21.3 µM)	1 (≈ 2.66 µM)	8 (≈ 21.3 µM)	0.125 (≈ 0.333 µM)	4 (≈ 10.7 µM)	4 (≈ 10.7 µM)	4 (≈ 10.7 µM)	2 (≈ 5.33 µM)	2 (≈ 5.33 µM)	2 (≈ 5.33 µM)	4 (≈ 10.7 µM)	4 (≈ 10.7 µM)	0.25 (≈ 0.666 µM)	0.25 (≈ 0.666 µM)	MIC (Pseudomonas aeruginosa [22]): 1 µg/mL (≈ 2.66 µM)
